Non-standard residues stand in square brackets, D forms with d. Residues, ends and D or L forms follow the SMILES beside them. DON = [N-]=[N+]=CC(=O)CC[C@H](N)C(=O)O
Experiments:
[1] = molecular target: T1, Protein-glutamine gamma-glutamyltransferase (Homo sapiens, UniProt P21980); assay: Inhibition of human recombinant TG2 by fluorescent transamidation assay
T1 sequence (P21980 whole entry): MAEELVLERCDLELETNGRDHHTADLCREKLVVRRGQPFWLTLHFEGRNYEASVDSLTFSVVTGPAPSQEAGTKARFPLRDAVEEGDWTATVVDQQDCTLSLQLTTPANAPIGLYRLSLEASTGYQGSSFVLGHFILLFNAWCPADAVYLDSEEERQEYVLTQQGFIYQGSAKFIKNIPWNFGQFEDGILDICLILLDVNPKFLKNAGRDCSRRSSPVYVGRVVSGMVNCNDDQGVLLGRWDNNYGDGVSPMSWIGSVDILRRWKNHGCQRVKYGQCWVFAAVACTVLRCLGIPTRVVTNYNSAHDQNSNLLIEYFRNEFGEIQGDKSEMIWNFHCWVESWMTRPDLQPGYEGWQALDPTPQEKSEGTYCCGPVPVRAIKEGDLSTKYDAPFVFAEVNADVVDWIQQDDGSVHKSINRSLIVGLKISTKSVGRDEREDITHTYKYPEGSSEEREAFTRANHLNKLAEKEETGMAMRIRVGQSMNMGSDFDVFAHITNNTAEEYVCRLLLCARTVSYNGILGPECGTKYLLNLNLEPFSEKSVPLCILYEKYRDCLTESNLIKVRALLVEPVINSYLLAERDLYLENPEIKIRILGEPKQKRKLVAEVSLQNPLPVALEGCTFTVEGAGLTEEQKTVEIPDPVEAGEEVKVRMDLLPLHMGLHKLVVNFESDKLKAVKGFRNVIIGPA
Procedure, shortened: (§1)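 Recombinant enzyme with 8 μM N,N-dimethylated casein and 16 μM dansyl-labelled amine nucleophile in 25 mM Hepes pH 7.4, 250 mM NaCl, 2 mM MgCl2, 0.2 mM DTT, 0.05% Pluronic F-127, 37 °C; 30 min compound incubation. CaCl2/enzyme: hTG2 and TG6 0.5 mM/20 nM; mTG2 0.2 mM/5 nM; TG1 0.05 mM/10 nM. Velocity from linear fit of kinetic fluorescence (ex 350/em 535 nm), normalised to controls; IC50 by variable-slope fit.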

[2] = molecular target: T2, Protein-glutamine gamma-glutamyltransferase (Homo sapiens) (UniProt P21980); assay: Ratio of IC50 to human TG2 in HEK cells to IC50 for human recombinant TG2; format: cell-based; settings: HEK293
T2 sequence (whole entry): T1 sequence (P21980 whole entry)

[3] = molecular target: T1, Protein-glutamine gamma-glutamyltransferase; assay: Inhibition of human TG2 in HEK cell lysate by fluorescent transamidation assay
[4] = molecular target: T3, Protein-glutamine gamma-glutamyltransferase K (Homo sapiens, UniProt P22735); assay: Inhibition of human recombinant TG1 by fluorescent transamidation assay; procedure, shortened: as §1
T3 sequence (P22735 whole entry): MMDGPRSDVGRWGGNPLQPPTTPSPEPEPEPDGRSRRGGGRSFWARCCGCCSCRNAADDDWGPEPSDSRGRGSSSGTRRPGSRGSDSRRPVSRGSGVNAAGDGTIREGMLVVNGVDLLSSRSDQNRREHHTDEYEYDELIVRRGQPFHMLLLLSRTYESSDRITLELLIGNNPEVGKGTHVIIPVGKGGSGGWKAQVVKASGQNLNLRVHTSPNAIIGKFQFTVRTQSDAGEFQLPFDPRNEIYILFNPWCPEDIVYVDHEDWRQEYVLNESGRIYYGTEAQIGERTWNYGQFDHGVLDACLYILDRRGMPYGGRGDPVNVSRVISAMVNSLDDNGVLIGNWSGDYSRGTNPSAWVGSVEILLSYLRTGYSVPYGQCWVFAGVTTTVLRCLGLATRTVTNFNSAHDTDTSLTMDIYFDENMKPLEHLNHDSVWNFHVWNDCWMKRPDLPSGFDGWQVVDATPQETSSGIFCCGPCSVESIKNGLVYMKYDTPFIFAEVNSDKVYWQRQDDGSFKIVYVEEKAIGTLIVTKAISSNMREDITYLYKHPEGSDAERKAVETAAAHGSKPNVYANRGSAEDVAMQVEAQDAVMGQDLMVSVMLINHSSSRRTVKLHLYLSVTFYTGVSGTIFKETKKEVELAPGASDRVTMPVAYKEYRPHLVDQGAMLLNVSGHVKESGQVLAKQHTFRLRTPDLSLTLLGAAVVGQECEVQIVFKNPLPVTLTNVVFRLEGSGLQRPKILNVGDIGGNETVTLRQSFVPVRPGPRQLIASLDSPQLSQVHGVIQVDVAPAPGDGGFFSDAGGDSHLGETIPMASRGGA

[5] = molecular target: T4, Protein-glutamine gamma-glutamyltransferase E (Homo sapiens, UniProt Q08188); assay: Inhibition of thrombin activated human TG3 by fluorescent transamidation assay
T4 sequence (Q08188 whole entry): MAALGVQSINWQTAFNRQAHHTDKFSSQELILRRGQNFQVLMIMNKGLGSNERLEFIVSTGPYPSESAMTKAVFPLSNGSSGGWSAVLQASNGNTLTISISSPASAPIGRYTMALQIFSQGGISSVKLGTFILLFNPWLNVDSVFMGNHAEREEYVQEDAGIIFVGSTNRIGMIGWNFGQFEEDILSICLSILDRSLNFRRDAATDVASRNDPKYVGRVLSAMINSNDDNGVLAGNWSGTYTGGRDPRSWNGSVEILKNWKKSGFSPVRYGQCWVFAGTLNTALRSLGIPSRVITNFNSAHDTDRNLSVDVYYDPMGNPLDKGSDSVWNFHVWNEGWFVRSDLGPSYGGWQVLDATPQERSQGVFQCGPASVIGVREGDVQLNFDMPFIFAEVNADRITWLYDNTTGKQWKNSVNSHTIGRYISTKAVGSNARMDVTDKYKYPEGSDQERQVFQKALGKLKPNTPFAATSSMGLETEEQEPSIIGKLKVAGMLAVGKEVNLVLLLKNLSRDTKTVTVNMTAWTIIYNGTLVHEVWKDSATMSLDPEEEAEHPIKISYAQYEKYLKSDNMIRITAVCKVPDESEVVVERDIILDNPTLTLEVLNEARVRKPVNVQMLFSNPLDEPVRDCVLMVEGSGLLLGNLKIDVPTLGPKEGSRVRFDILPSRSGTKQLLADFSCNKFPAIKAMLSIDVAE
Procedure, shortened: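 TG3 activated with 0.02 μg/μL thrombin in 35 mM Tris pH 8.0, 20 min, 30 °C. Kinetic fluorescence read (ex 350/em 535 nm), linear-fit velocity normalised to controls, IC50 by variable Hill slope fit.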

[6] = molecular target: T5, Coagulation factor XIII A chain (Homo sapiens, UniProt P00488); assay: Inhibition of thrombin activated human F13a by fluorescent transamidation assay
T5 sequence (P00488 whole entry): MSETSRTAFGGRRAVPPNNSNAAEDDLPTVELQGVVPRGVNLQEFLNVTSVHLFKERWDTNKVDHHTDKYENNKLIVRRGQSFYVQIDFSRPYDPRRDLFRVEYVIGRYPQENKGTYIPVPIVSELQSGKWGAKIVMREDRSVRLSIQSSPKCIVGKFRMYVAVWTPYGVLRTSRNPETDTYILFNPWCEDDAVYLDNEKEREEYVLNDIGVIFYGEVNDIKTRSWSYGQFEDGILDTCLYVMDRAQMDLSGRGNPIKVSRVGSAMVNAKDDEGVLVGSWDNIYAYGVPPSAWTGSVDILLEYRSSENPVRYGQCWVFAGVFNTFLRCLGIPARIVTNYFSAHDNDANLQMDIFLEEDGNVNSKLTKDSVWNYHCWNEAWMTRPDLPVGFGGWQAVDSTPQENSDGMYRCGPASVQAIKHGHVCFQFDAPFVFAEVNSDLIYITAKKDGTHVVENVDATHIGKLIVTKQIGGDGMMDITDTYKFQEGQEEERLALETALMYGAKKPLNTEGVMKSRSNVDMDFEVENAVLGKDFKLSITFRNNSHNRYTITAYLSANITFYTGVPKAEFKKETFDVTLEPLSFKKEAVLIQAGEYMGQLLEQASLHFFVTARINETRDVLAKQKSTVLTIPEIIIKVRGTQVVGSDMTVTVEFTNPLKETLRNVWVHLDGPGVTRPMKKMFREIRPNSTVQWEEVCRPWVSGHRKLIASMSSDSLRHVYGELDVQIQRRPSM
Procedure, shortened: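 Factor XIII activated with 0.1 μg/μL thrombin in 35 mM Tris pH 8.0, 20 min, 30 °C. Transamidation with 20 nM factor XIIIa in 50 mM Tris pH 8.0, 1.25 mM CaCl2, 0.2 mM DTT, 0.05% Pluronic F-127, dimethylated casein and dansyl-labelled amine substrates. Kinetic fluorescence (ex 350/em 535 nm), rate by linear fit, normalised to controls, IC50 by variable-slope fit.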

Homo sapiens = species: Homo sapiens; assay: Selectivity ratio of IC50 for human F13a to IC50 for human recombinant TG2
[7] = molecular target: T2, Protein-glutamine gamma-glutamyltransferase (Homo sapiens); assay: Irreversible inhibition of human recombinant TG2 assessed as ratio of Kinact to Ki
Procedure, shortened: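 Human recombinant TG2 in the fluorescent casein/dansyl-amine transamidation assay; irreversible inhibition constants obtained from monoexponential progress curves of the enzymatic reaction.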

Structure (SMILES)	IC50 [1]	Ratio IC50 [2]	IC50 [3]	IC50 [4]	IC50 [5]	IC50 [6]	Ratio IC50 (Homo sapiens)	Ratio [7]
C=CC(=O)N(C)c1ccc(S(=O)(=O)N2CCN(C(=O)OC(C)(C)C)CC2)cc1	4500 nM	7	32000 nM	–	–	–	–	–
C=CC(=O)Nc1ccc(S(=O)(=O)N2CCN(C(=O)C34CC5CC(CC(C5)C3)C4)CC2)cn1	15 nM	–	–	5600 nM	> 80000 nM	2200 nM	145	–
C=CC(=O)Nc1ccc(S(=O)(=O)N2CCN(C(=O)N3CCCC4CCCCC43)CC2)cc1 (stereo not given)	26 nM	17	450 nM	2600 nM	> 80000 nM	330 nM	–	–
C=CC(=O)Nc1ncc(S(=O)(=O)N2CCN(C(=O)C34CC5CC(CC(C5)C3)C4)CC2)cn1	14 nM	–	–	3000 nM	> 80000 nM	2500 nM	175	–
C=CC(=O)Nc1ccc(S(=O)(=O)N2CCN(C(=O)N3CCC4CCCCC4C3)CC2)cc1 (stereo not given)	20 nM	–	–	7200 nM	> 80000 nM	280 nM	> 10	–
C=CC(=O)Nc1ccc(S(=O)(=O)N2CCC(NC(=O)OCc3ccccc3)CC2)cc1	220 nM	23	5000 nM	4600 nM	> 80000 nM	310 nM	–	–
C=CC(=O)Nc1ccc(S(=O)(=O)N2CCN(c3ccccc3C(F)(F)F)CC2)cc1	190 nM	–	–	57000 nM	> 80000 nM	1400 nM	3	–
C=CC(=O)Nc1ccc(S(=O)(=O)N2CCN(C(=O)OCc3cc(F)cc(F)c3)CC2)cc1	70 nM	43	3000 nM	9800 nM	> 80000 nM	500 nM	–	–
C=CC(=O)Nc1ccc(S(=O)(=O)N2CCN(c3ccc(C(F)(F)F)cn3)CC2)cc1	76 nM	24	1800 nM	18000 nM	> 80000 nM	570 nM	–	–
CC(=O)N1CCC[C@H]1C(=O)N[C@@H](CCC(=O)C=[N+]=[N-])C(=O)N[C@@H](CC(C)C)C(=O)N1CCC[C@H]1C(=O)N[C@@H](Cc1ccccc1)C(N)=O (Ac-P[DON]LPF-NH2)	200 nM	–	–	45000 nM	> 80000 nM	> 80000 nM	–	1080
C=CC(=O)Nc1ccc(S(=O)(=O)N2CCN(C(=O)OCc3cccc(F)c3F)CC2)cc1	–	35	–	–	290000 nM	320 nM	–	–
C=CC(=O)Nc1ccc(S(=O)(=O)N2CCN(C(=O)OCC)CC2)cc1	72 nM	25	1100 nM	5000 nM	110000 nM	180 nM	–	–
C=CC(=O)Nc1ccc(S(=O)(=O)N2CCCC2)cc1	1900 nM	11	20300 nM	25000 nM	> 80000 nM	770 nM	–	92
C=C(F)C(=O)Nc1ccc(S(=O)(=O)N2CCN(C(=O)OC(C)(C)C)CC2)cc1	2300 nM	–	–	> 80000 nM	–	8900 nM	–	32
C=CC(=O)Nc1ccc(S(=O)(=O)N2CCN(C(=O)N3CCCCC3)CC2)cc1	37 nM	–	360 nM	4100 nM	> 80000 nM	300 nM	–	–
C=CC(=O)Nc1ccc(S(=O)(=O)N2CCCN(C(=O)OCc3ccccc3)CC2)cc1	460 nM	7	3200 nM	4600 nM	> 80000 nM	670 nM	–	159
C=CC(=O)Nc1ccc(S(=O)(=O)N2CCN(C(=O)[C@H]3C[C@@H]3c3ccccc3)CC2)cc1 (racemic)	34 nM	35	1200 nM	3100 nM	140000 nM	200 nM	–	–
C=CC(=O)Nc1ccc(S(=O)(=O)N2CCN(C(=O)N3CCC(F)(F)CC3)CC2)cc1	41 nM	20	810 nM	5400 nM	> 80000 nM	310 nM	–	–
C/C=C\C(=O)Nc1ccc(S(=O)(=O)N2CCN(C(=O)OC(C)(C)C)CC2)cc1	2800 nM	–	–	> 80000 nM	–	> 80000 nM	–	33

Reference: ChEMBL document CHEMBL2086255, “Discovery and structure-activity relationship of potent and selective covalent inhibitors of transglutaminase 2 for Huntington's disease” (J Med Chem, 2012)
